# Results as given in ChEMBL document CHEMBL5038597 (J Med Chem, 2021).
# The source made the active and inactive calls. The calls are words filed in the database; no cut-off is given here.
# Experiments:
# THP-1 [1] = assay: Anti-inflammatory activity against human THP-1 monocytes assessed as reduction in LPS-induced IL-1beta release at 0.01 nM to 100 nM pretreated for 30 mins followed LPS stimulation and measured after 24 hrs by multiplex chemiluminescence detection method; type: functional; details: time 24.5 hrs
# Outline: (§1)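 THP-1-Lucia NF-κB monocytes (1 × 10⁵/well, 0.1% FBS medium) pretreated 30 min with compound (ethanol stock, final 0.1% ethanol vehicle), then 50 ng/mL LPS for 24 h.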
# [2] = molecular target: T1, Nuclear factor NF-kappa-B complex (Homo sapiens) (UniProt Q00653+P19838+Q04206); assay: Inhibition of LPS-induced NF-kappaB activation in human THP-1 monocytes expressing luciferase gene at 0.01 to 100 nM pretreated for 30 mins followed by LPS stimulation and measured after 24 hrs by bioluminescence analysis; type: cell-based; details: dose 0.01-100 nM, time 24.5 hr
# T1 sequence (P19838 whole entry, looked up): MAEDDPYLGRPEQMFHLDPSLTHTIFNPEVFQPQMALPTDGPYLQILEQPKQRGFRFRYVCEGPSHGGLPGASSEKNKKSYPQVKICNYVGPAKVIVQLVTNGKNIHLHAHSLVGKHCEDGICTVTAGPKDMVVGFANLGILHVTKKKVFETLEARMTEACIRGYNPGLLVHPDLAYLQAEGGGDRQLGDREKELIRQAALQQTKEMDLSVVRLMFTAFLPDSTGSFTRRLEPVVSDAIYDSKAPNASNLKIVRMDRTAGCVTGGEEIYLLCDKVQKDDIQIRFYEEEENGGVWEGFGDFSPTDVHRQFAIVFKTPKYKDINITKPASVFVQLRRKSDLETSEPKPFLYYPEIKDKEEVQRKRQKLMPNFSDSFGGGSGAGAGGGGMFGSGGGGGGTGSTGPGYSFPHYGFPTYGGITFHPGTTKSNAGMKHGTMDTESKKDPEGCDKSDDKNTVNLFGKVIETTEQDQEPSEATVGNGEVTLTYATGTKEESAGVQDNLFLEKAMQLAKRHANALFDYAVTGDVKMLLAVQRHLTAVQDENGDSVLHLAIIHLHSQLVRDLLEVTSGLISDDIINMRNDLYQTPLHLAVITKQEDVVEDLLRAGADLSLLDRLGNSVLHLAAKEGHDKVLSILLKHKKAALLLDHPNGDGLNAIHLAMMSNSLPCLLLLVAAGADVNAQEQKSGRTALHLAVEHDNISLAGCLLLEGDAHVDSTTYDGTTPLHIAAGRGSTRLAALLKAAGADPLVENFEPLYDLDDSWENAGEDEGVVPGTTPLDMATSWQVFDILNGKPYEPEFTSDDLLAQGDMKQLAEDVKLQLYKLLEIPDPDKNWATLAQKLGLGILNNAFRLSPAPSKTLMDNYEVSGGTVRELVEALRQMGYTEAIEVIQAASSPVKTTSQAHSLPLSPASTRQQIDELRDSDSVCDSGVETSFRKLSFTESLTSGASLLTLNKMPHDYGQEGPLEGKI
# T1 sequence (Q00653 whole entry, looked up): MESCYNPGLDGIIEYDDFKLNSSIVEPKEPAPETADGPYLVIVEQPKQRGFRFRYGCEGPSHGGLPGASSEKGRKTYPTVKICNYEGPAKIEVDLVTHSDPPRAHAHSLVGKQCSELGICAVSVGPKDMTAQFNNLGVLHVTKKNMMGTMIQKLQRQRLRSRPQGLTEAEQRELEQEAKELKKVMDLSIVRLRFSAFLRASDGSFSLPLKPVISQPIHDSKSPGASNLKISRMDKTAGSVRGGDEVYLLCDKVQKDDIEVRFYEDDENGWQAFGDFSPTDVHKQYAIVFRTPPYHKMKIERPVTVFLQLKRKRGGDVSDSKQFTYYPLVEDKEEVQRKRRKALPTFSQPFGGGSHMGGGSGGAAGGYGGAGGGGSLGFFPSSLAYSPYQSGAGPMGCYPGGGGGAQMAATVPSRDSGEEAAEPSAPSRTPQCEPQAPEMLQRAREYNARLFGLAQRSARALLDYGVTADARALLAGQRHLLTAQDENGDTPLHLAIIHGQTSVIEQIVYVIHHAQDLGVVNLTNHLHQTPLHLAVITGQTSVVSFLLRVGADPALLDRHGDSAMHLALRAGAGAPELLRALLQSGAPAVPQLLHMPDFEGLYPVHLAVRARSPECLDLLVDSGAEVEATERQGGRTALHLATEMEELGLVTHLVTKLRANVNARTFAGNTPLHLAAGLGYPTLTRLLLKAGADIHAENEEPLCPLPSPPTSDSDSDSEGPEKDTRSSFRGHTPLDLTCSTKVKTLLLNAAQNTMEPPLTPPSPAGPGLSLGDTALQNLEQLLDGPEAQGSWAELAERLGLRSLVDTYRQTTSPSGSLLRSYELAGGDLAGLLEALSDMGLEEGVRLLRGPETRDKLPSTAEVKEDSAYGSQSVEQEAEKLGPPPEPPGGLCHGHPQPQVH
# T1 sequence (Q04206 whole entry, looked up): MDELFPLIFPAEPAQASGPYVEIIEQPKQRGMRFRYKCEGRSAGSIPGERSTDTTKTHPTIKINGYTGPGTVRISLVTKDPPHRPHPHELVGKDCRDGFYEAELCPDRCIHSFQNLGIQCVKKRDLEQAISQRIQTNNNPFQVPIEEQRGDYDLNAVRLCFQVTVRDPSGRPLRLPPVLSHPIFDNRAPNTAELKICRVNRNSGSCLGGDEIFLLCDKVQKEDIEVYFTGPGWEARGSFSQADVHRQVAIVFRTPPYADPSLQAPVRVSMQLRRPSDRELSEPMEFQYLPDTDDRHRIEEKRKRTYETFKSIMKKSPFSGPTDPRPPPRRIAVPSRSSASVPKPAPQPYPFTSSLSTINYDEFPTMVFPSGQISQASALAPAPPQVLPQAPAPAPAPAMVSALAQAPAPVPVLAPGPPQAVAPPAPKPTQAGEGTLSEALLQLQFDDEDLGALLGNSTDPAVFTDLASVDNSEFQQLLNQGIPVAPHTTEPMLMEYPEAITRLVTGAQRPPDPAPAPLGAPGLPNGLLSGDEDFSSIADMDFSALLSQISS
# Outline: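 Secreted luciferase in supernatant read with QUANTI-Luc by bioluminescence, normalized to BCA protein (lum/abs ratio, two replicates), expressed as % of LPS response; mean ± SEM, n = 3.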
# THP-1 [3] = assay: Cytotoxicity against human THP-1 monocytes assessed as LDH release at 0.001 to 1000 nM incubated for 24 hrs in absence of LPS by LDH assay; type: toxicity, cell-based; details: thp-1, 24 h, 1 µM, dose 0.001-1000 nM
# Outline: (§2)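 THP-1-Lucia monocytes (1 × 10⁵/well) exposed 24 h to compound without LPS (1 pM upward; 0.1% ethanol vehicle). Supernatant LDH absorbance at 490 nm with 690 nm background; 2% Triton X-100 lysis defined maximum release, untreated cells spontaneous release; expressed as % LDH release relative to LPS ± SEM, n = 3.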
# THP-1 [4] = assay: Cytoprotection against LPS-stimulated human THP-1 monocytes toxicity assessed as fold reduction in LDH release at 0.001 to 1000 nM incubated for 24 hrs by LDH assay; type: functional; details: dose 0.001-1000 nM
# Outline: (§3)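 Supernatant LDH read at 490 nm minus 690 nm background; maximum release from 2% Triton X-100 lysis; expressed as % LDH release relative to LPS ± SEM, n = 3.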
# Mus musculus [5] = species on record: Mus musculus; assay: Anti-inflammatory activity in zymosan-induced C57BL/6J mouse model of peritonitis assessed as change in polymorphonuclear cell count; type: functional, organism-based
# Outline: (§4)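 Male C57BL/6J mice (9 weeks) given zymosan 1 mg/mouse ip (40 mg/kg); compound (2 or 6 μg/kg) or dexamethasone (1 mg/kg) ip 30 min before and 1 h after zymosan. Peritoneal lavage 24 h post-zymosan; cells counted with Turk's solution, stained Ly6G/F4/80/CD11b, PMN as Ly6G⁺ by flow cytometry; % of vehicle + zymosan maximal response; n = 5 mice/group, one-way ANOVA.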
# Mus musculus [6] = species on record: Mus musculus; assay: Anti-inflammatory activity in zymosan-induced C57BL/6J mouse model of peritonitis assessed as change in monocyte cell count; type: functional, organism-based
# Mus musculus [7] = species on record: Mus musculus; assay: Anti-inflammatory activity in zymosan-induced C57BL/6J mouse model of peritonitis assessed as change in macrophage cell count; type: functional, organism-based
# Mus musculus [8] = assay: (§5) Anti-inflammatory activity in zymosan-induced C57BL/6J mouse model of peritonitis assessed as total number of polymorphonuclear cells at 6 ug/kg, ip treated 30 mins prior to zymosan administration and once again 1 hr after zymosan administration and measured 24 hrs post zymosan injection by flow cytometry analysis (reference value: 4.7 +/- 0.5 x10^6 /ml); type: functional; details: dose 6 µg/kg; time 24.5 hrs; outline: as §4
# Mus musculus [9] = assay: as §5, with “maximal response” for “total number of polymorphonuclear cells”, “100 %)” for “4.7 +/- 0.5 x10^6 /ml)”; type: functional; details: dose 6 µg/kg; time 24.5 hrs; outline: as §4
# Mus musculus [10] = assay: Anti-inflammatory activity in C57BL/6J mouse model of carrageenan-induced paw edema assessed as reduction in paw swelling at 2 ug/kg, ip administered 30 mins prior to carrageenan injection; type: functional, organism-based; details: dose 2.0 µg/kg
# Outline: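 Male C57BL/6 mice dosed 30 min before intraplantar 50 μL 1% carrageenan (saline in contralateral paw); test compound 2 μg/kg ip, naproxen 50 mg/kg po. Paw thickness difference tracked over time (to 72 h) with a lever gauge as edema index; mean ± SEM, n = 3 mice/group.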
# THP-1 [11] = assay: Anti-inflammatory activity against human THP-1 monocytes assessed as […] in LPS-induced IL-8 release at 1 nM by multiplex chemiluminescence detection method; type: functional, cell-based; outline: as §1
# Mus musculus [12] = assay: Anti-inflammatory activity in zymosan-induced C57BL/6J mouse model of peritonitis assessed as reduced neutrophil influx at 6 ug/kg, ip treated 30 mins prior to zymosan administration (reference value: 100 %); design: scale not given: the % may be the effect or the level left; details: 0.5 h
# THP-1 [13] = assay: Anti-inflammatory activity against human THP-1 monocytes assessed as reduction in LPS-induced IFNgamma release at 1 pM pretreated for 30 mins followed LPS stimulation and measured after 24 hrs by multiplex chemiluminescence detection method; type: functional, cell-based; details: time 24.5 hrs; outline: as §1
# THP-1 [14] = assay: Cytotoxicity against human THP-1 monocytes assessed as LDH release at 1 pM incubated for 24 hrs in absence of LPS by LDH assay; type: toxicity, cell-based; details: thp-1, 24 h; outline: as §2
# [15] = molecular target: T1, Nuclear factor NF-kappa-B complex (Homo sapiens); assay: Inhibition of TNFalpha-stimulated NF-kappaB activity (unknown origin) expressed in mouse primary smooth muscle cells at 1 nM pretreated for 30 mins followed by TNFalpha stimulation and incubated for 24 hrs by SEAP reporter gene assay; type: cell-based; details: THP-1, time 24.5 hrs
# Outline: (§6)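 Mouse primary vascular SMCs in DMEM with 25 mM glucose, serum-restricted (1% FBS) 24 h, transfected 24 h with pNF-κB-SEAP, pretreated 30 min, then TNF-α 1 ng/mL for 24 h; 0.1% ethanol vehicle. Secreted alkaline phosphatase measured in supernatant; fold change vs vehicle, mean ± SEM of 6–8 independent experiments.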
# THP-1 [16] = assay: Cytotoxicity against human THP-1 monocytes assessed as LDH release at 1 uM incubated for 24 hrs in absence of LPS by LDH assay; type: toxicity, cell-based; details: thp-1, 24 h; outline: as §2
# THP-1 [17] = assay: Cytoprotection against LPS-stimulated human THP-1 monocytes toxicity assessed as reduction LDH release at 1 uM incubated for 24 hrs by LDH assay; type: functional; outline: as §3
# Mus musculus [18] = assay: Anti-inflammatory activity in zymosan-induced C57BL/6J mouse model of peritonitis assessed as reduced neutrophil influx at 11 mg/kg, ip treated 1 hr prior to zymosan administration (reference value: 100 %); type: functional; design: scale not given: the % may be the effect or the level left
# Mus musculus [19] = assay: as §5, with “maximal response” for “total number of polymorphonuclear cells”, “1 mg/kg,” for “6 ug/kg,”, “100 %)” for “4.7 +/- 0.5 x10^6 /ml)”; type: functional; details: time 24.5 hrs; outline: as §4
# [20] = molecular target: T1, Nuclear factor NF-kappa-B complex (Homo sapiens); assay: Inhibition of TNFalpha-stimulated NF-kappaB activity (unknown origin) expressed in mouse primary smooth muscle cells at 0.1 nM pretreated for 30 mins followed by TNFalpha stimulation and incubated for 24 hrs by SEAP reporter gene assay; type: cell-based; details: time 24.5 hrs; outline: as §6
# THP-1 [21] = assay: Induction of phagocytosis in human THP-1-MF0 macrophages at 100 nM pretreated for 30 mins followed by fluorescently labeled Escherichia coli derived bio-particles addition and measured after 2 hrs; type: functional, cell-based; details: time 2.5 hrs
# Outline: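 THP-1 monocytes differentiated with 16 nM PMA 48 h plus 24 h rest; 1 × 10⁵ macrophages/well in 0.1% serum adhered 1.5 h, treated 30 min (1 fM–1 μM), medium replaced with fluorescent E. coli bioparticles for 2 h at 37 °C in dark; trypan blue quench 1 min; bottom-read fluorescence Ex480/Em520; fold change vs vehicle, n = 3.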
# HEK293 = assay: Agonist activity at ALX/FPR2 receptor (unknown origin) expressed in HEK-293 cells assessed as increase in calcium flux at 0.01 to 100 nM by Fluo-4 staining based assay; type: cell-based; details: Homo sapiens, filed as agonist, dose 0.01-100 nM
# Outline: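 HEK-293 cells stably double-transfected with ALX/FPR2 and Gαq (Geneticin 500 and Hygromycin 100 μg/mL selection); wild-type HEK-293 as specificity control. Cultured 18 h, loaded with Fluo-4 (37 °C, 1 h), compounds injected in-reader (10 pM–100 nM). Baseline-to-peak calcium fluorescence difference expressed as % of LXA₄ peak; ATP 1 μM and W-peptide 2 nM positive controls; n = 3 independent experiments.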
# THP-1 [22] = assay: Anti-inflammatory activity against human THP-1 monocytes assessed as reduction in LPS-induced IFNgamma release at 0.01 nM to 100 nM pretreated for 30 mins followed LPS stimulation and measured after 24 hrs by multiplex chemiluminescence detection method; type: functional; details: time 24.5 hrs; outline: as §1
# THP-1 [23] = assay: Anti-inflammatory activity against human THP-1 monocytes assessed as reduction in LPS-induced IFNgamma release pretreated for 30 mins followed LPS stimulation and measured after 24 hrs by multiplex chemiluminescence detection method; type: functional, cell-based; outline: as §1
compound,measurement,setting,value
CCCCC[C@H](O)c1nc2ccccc2nc1/C=C/[C@@H](O)[C@@H](O)CCCC(=O)OC,Activity,THP-1 [1],inactive
same,Imax,[2],25%
CCCCC[C@@H](O)c1nc2ccccc2nc1/C=C/[C@@H](O)[C@@H](O)CCCC(=O)OC,Activity,THP-1 [3],Non-Toxic
same,fold change (FC),THP-1 [4],1.3
same,Activity,Mus musculus [5],inactive
same,Activity,Mus musculus [6],inactive
same,Activity,Mus musculus [7],inactive
same,Activity,Mus musculus [8],3.2 10^6/ml
same,Activity,Mus musculus [9],68%
same,Activity,Mus musculus [10],Active
same,Activity,THP-1 [11],Active
same,Activity,Mus musculus [12],22.5%
CCCCC[C@@H](O)c1ccccc1/C=C/[C@@H](O)[C@@H](O)CCCC(=O)OC,Activity,THP-1 [13],inactive
same,Activity,THP-1 [14],Non-Toxic
same,inhibition,[15],Active
CCCCC[C@H](O)c1nc2ccccc2nc1/C=C/[C@H]1OC(C)(C)O[C@H]1CCCC(=O)OC,Activity,THP-1 [3],Toxic
C[C@@H]1C[C@H]2[C@@H]3CCC4=CC(=O)C=C[C@]4(C)[C@@]3(F)[C@@H](O)C[C@]2(C)[C@@]1(O)C(=O)CO [DEXAMETHASONE],Activity,THP-1 [16],Non-Toxic
same,Activity,THP-1 [17],inactive
same,Activity,Mus musculus [18],33.5%
same,Activity,Mus musculus [5],inactive
same,Activity,Mus musculus [6],inactive
same,Activity,Mus musculus [7],inactive
same,Activity,Mus musculus [19],51%
CCCCC[C@@H](O)c1nc2ccccc2nc1/C=C/[C@H]1OC(C)(C)O[C@H]1CCCC(=O)OC,Activity,THP-1 [3],Toxic
same,Activity,Mus musculus [10],inactive
CCCCC[C@H](O)/C=C/C=C\C=C\C=C\[C@@H](O)[C@@H](O)CCCC(=O)O [LIPOXIN A4],Imax,THP-1 [1],93%
same,inhibition,[20],Active
same,Activity,THP-1 [21],Active
same,Activity,HEK293,Active
same,Activity,THP-1 [11],Active
CCCCCCC[C@H](O)c1nc2ccccc2nc1/C=C/[C@@H](O)[C@@H](O)CCCC(=O)OC,Activity,THP-1 [3],Non-Toxic
CCC[C@@H](O)c1nc2ccccc2nc1/C=C/[C@@H](O)[C@@H](O)CCCC(=O)OC,Imax,THP-1 [22],85%
same,IC50,THP-1 [23],1 pM
same,Activity,THP-1 [3],Non-Toxic
same,Imax,[2],30%
CCC[C@H](O)c1nc2ccccc2nc1/C=C/[C@@H](O)[C@@H](O)CCCC(=O)OC,Imax,THP-1 [22],85%
same,IC50,THP-1 [23],1 pM
same,Imax,[2],30%
CCCCC[C@@H](O)c1c(/C=C/[C@@H](O)[C@@H](O)CCCC(=O)OC)nc(C)n1C,Activity,THP-1 [14],Non-Toxic
